{"data": "Results gathered from unrelated publications", "PTGS2": "Prostaglandin G/H synthase 2 (PTGS2, Homo sapiens, UniProt P35354)", "Rock2": "Rho-associated protein kinase 2 (Rock2, Rattus norvegicus, UniProt Q62868)", "SIGMAR1": "Sigma non-opioid intracellular receptor 1 (SIGMAR1, Cavia porcellus, UniProt Q60492)", "note": "Each line is one published result; the experiments were not run side by side."}
{"Structure (SMILES)": "CC/C(=N\\NC(=O)NCc1cccc(O)c1)c1ccc(O)c(C)c1O", "target": "NPM/ALK (Nucleophosmin/ALK tyrosine kinase receptor) (NPM1/ALK, Homo sapiens, UniProt P06748+Q9UM73)", "test": "enzyme activity, inhibitor", "conditions": "0.1 µM", "inhibition [%]": -0.4}
{"Structure (SMILES)": "COc1cc([C@H]2OC[C@H]3[C@@H]2CO[C@@H]3c2cc(OC)c(O)c(OC)c2)cc(OC)c1O", "target": "PTGS2", "test": "enzyme activity, inhibitor", "conditions": "0.98 µg/mL", "inhibition [%]": 49.3}
{"Structure (SMILES)": "O=C(c1ccc(Cl)cc1)N(Cc1ccccc1)C1CCCCC1", "target": "Alpha-2B adrenergic receptor (ADRA2B, Homo sapiens, UniProt P18089)", "test": "cell-free assay", "conditions": "10 µM", "inhibition [%]": 7.2}
{"Structure (SMILES)": "COC(=O)c1ccc(O)cc1", "target": "PTGS2", "test": "enzyme activity, inhibitor", "conditions": "15.63 µg/mL", "inhibition [%]": 53.2}
{"Structure (SMILES)": "O=C1N=C(N2CCCCN2)S/C1=C\\c1ccc(F)cc1O", "target": "5-hydroxytryptamine receptor 1B (Htr1b, Rattus norvegicus, UniProt P28564)", "test": "ligand displacement, radioligand", "conditions": "10 µM", "inhibition [%]": "< 10"}
{"Structure (SMILES)": "Cc1ccc(Nc2nccc(N(C)c3ccc4c(C)n(C)nc4c3)n2)cc1S(N)(=O)=O", "target": "Rock2", "test": "enzyme activity, inhibitor", "conditions": "0.3 µM", "inhibition [%]": 11}
{"Structure (SMILES)": "CN(C)C1CCN(CC#Cc2nn(C3CCCC3)c3nc(NCc4ccccc4)ncc23)C1 (stereo not drawn)", "target": "Dual specificity tyrosine-phosphorylation-regulated kinase 1A (DYRK1A, Homo sapiens, UniProt Q13627)", "test": "enzyme activity, inhibitor, FRET", "conditions": "0.1 µM", "inhibition [%]": 4}
{"Structure (SMILES)": "COc1ccc(-c2cc(=O)c3c(O)cc(O[C@@H]4O[C@H](CO)[C@@H](O)[C@H](O)[C@H]4O)cc3o2)cc1O", "target": "PTGS2", "test": "enzyme activity, inhibitor", "conditions": "0.24 µg/mL", "inhibition [%]": 39.7}
{"Structure (SMILES)": "CC(CN(C)C)C(Oc1cccc2ccccc12)c1cccs1 (stereo not drawn)", "target": "Sigma intracellular receptor 2 (TMEM97, Homo sapiens, UniProt Q5BJF2)", "test": "ligand displacement, radioligand", "conditions": "10 µM", "inhibition [%]": -4.5}
{"Structure (SMILES)": "CNC(=O)c1cc(Oc2ccc(NC(=O)Nc3ccc(Cl)c(C(F)(F)F)c3)cc2)ccn1", "target": "Rock2", "test": "enzyme activity, inhibitor", "conditions": "10 µM", "inhibition [%]": 44}
{"Structure (SMILES)": "O=C(O)c1ccc(O)cc1", "target": "PTGS2", "test": "enzyme activity, inhibitor", "conditions": "0.98 µg/mL", "inhibition [%]": 32.2}
{"Structure (SMILES)": "CCN(Cc1ccccc1C(F)(F)F)C(=O)C1CCN(S(=O)(=O)c2ccc3[nH]ncc3c2)CC1", "target": "Neuropeptide Y receptor type 2 (NPY2R, Homo sapiens, UniProt P49146)", "test": "ligand displacement, radioligand", "conditions": "10 µM", "inhibition [%]": 3}
{"Structure (SMILES)": "COc1cc(NC(C)=O)c(Cl)cc1C(=O)Nc1nccs1", "target": "Muscarinic acetylcholine receptor M3 (CHRM3, Homo sapiens, UniProt P20309)", "test": "cell-free assay", "conditions": "10 µM", "inhibition [%]": -22.1}
{"Structure (SMILES)": "CCN1CCN(Cc2ccc(NC(=O)c3ccc(C)c(Oc4ccnc5[nH]ccc45)c3)cc2C(F)(F)F)CC1", "target": "Scaffold protein ILK (ILK, Homo sapiens, UniProt Q13418)", "test": "target engagement in cells, inhibitor, chemoproteomics", "system": "Huh-7", "conditions": "1 µM", "inhibition [%]": -36.8}
{"Structure (SMILES)": "C=C[C@@]1(C)C=C2CC[C@@H]3[C@](C)(CCC[C@@]3(C)C(=O)O)[C@H]2CC1", "target": "PTGS2", "test": "enzyme activity, inhibitor", "conditions": "0.49 µg/mL", "inhibition [%]": 7.14}
{"Structure (SMILES)": "COc1ccc(CCC(C)N2CCc3cc(OC)c(OC)cc3C2)cc1 (stereo not drawn)", "target": "SIGMAR1", "test": "ligand displacement, radioligand", "conditions": "0.1 µM", "inhibition [%]": 11}
{"Structure (SMILES)": "CN(Cc1ccc(NC(=O)C2=Cc3cc(-c4ccc(OCCCCCCCF)cc4)ccc3CCC2)cc1)C1CCOCC1", "target": "SIGMAR1", "test": "ligand displacement, radioligand", "conditions": "10 µM", "inhibition [%]": 14}
{"Structure (SMILES)": "COc1cc(-c2cc(=O)c3c(O)cc(O)cc3o2)ccc1O", "target": "PTGS2", "test": "enzyme activity, inhibitor", "conditions": "0.49 µg/mL", "inhibition [%]": 0}
